Data as given in ChEMBL document CHEMBL4411297, “Discovery, synthesis and anti-atherosclerotic activities of a novel selective sphingomyelin synthase 2 inhibitor” (Eur J Med Chem, 2019).

Columns and labels:
[1] = MRT (0 to 8 hrs) in C57BL/6J mouse at 100 mg/kg/day, ig by HPLC-MS/MS analysis; format: ADME, organism-based; conditions: in vivo, po
Procedure, shortened: (§1)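 Male C57BL/6J mice (6–8 weeks, ~20 g), fasted 12 h, given a single intragastric dose of 25, 50 or 100 mg/kg in 10% DMSO/30% PEG/0.9% NaCl. Retro-orbital blood at 5 min to 8 h; plasma protein-precipitated with methanol plus internal standard, assayed by LC-MS/MS; noncompartmental analysis. Mean ± SD, n = 6.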

[2] = system: BMDM; assay: Induction of cytosolic IkappaBalpha […] in LPS-stimulated C57BL/6J mouse bone marrow derived macrophages preincubated for 17 hrs followed by LPS-stimulation and measured after 6 hrs by Western blot analysis; format: functional, cell-based
Procedure, shortened: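 Bone marrow-derived macrophages from femurs of 8-week-old male C57BL/6J mice, preincubated with a range of concentrations for 17 h, then stimulated with 1 µg/ml LPS. Cells lysed in RIPA buffer with protease inhibitors. Western blot probed for IκBα with β-actin as loading control, ECL detection. Mean ± SD, n = 7.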

[3] = system: Mus musculus; assay: Anti-atherosclerotic activity in apoE knockout mouse fed with western-type diet assessed as reduction in macrophage content at 12.5 mg/kg/day, ig for 7 weeks by immunostaining assay relative to control; format: functional; parameters: scale not given: the % may be the effect or the level left
Procedure, shortened: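 ApoE KO mice on Western-type diet, dosed by gavage at 12.5 or 40 mg/kg/day for 7 weeks. Aortic root sections 4 µm thick immunostained with MOMA-2: primary antibody 1 h at room temperature, biotinylated secondary, HRP-streptavidin, DAB, hematoxylin counterstain. Stained area quantified and expressed relative to vehicle.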

[4] = target: T1, Phosphatidylcholine:ceramide cholinephosphotransferase 2 (Mus musculus) (UniProt Q9D4B1); assay: Inhibition of SMS2 in C57BL/6J mouse bone marrow derived macrophages assessed as increase in [3H]-cholesterol efflux after 17 hrs by liquid scintillation analysis
T1 sequence (whole entry): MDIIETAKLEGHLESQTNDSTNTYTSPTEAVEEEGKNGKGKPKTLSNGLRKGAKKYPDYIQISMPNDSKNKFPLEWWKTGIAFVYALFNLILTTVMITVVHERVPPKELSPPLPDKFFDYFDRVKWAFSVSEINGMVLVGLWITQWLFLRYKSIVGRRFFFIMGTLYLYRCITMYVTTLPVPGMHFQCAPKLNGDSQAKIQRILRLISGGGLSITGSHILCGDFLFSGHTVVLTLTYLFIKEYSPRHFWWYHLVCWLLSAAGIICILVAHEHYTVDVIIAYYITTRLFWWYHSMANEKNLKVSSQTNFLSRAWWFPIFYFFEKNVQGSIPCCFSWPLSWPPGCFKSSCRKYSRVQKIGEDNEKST
Procedure, shortened: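 Bone marrow macrophages treated with inhibitor at various concentrations for 17 h, labeled with [³H]-cholesterol on acetylated LDL, equilibrated 1 h in DMEM/0.2% BSA, then given 50 µg/ml HDL; medium taken at 8 h. Efflux = medium radioactivity as percent of medium plus cell-lysate total, by scintillation counting.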

[5] = system: Mus musculus; assay: Anti-atherosclerotic activity in apoE knockout mouse fed with western-type diet assessed as reduction in monocyte count at 40 mg/kg/day, ig for 7 weeks by flow cytometric analysis relative to control; format: functional; parameters: scale not given: the % may be the effect or the level left
Procedure, shortened: (§2)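 ApoE KO mice started at 8 weeks old on Western-type diet for 6 weeks. Then dosed by gavage daily with vehicle, 12.5 or 40 mg/kg for 7 weeks with the diet continued, 10 mice per group. Blood single-cell suspensions stained with antibodies in PBS and analysed by flow cytometry. Mean ± SD, n = 5.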

[6] = Dose normalized AUC (0 to 8 hrs) in C57BL/6J mouse at 100 mg/kg/day, ig by HPLC-MS/MS analysis; format: ADME, organism-based; conditions: in vivo, po
Procedure, shortened: (§3)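 Male C57BL/6J mice, six to eight weeks old, about 20 g, fasted 12 h with free water. Given a single intragastric dose of 25, 50 or 100 mg/kg in 10% DMSO/30% PEG-100/0.9% NaCl. Blood taken retro-orbitally at 5 min to 8 h. Plasma protein-precipitated with methanol plus internal standard, then HPLC-MS/MS on a C18 column. Noncompartmental analysis, n = 6.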

[7] = Apparent oral clearance in C57BL/6J mouse at 25 mg/kg/day, ig by HPLC-MS/MS analysis; format: ADME, organism-based; conditions: in vivo; procedure, shortened: as §3
[8] = system: Mus musculus; assay: Anti-atherosclerotic activity in apoE knockout mouse fed with western-type diet assessed as reduction in plasma SM level at 40 mg/kg/day, ig for 7 weeks relative to control; format: functional; parameters: scale not given: the % may be the effect or the level left
Procedure, shortened: (§4)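 ApoE KO mice on Western-type diet, dosed by gavage at 12.5 or 40 mg/kg/day for 7 weeks, n = 10. Blood collected at 20 weeks of age. Plasma SM measured by a previously reported method. ALT and AST read on an automated biochemical analyzer.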

[9] = target: T2, Phosphatidylcholine:ceramide cholinephosphotransferase 2 (Homo sapiens, UniProt Q8NHU3); assay: (§5) Inhibition of purified SMS2 (unknown origin) using C6-NBD-Ceramide and DMPC as substrates preincubated for 5 mins followed by substrate addition and measured after 30 mins by TLC or HPLC method
T2 sequence (Q8NHU3 whole entry): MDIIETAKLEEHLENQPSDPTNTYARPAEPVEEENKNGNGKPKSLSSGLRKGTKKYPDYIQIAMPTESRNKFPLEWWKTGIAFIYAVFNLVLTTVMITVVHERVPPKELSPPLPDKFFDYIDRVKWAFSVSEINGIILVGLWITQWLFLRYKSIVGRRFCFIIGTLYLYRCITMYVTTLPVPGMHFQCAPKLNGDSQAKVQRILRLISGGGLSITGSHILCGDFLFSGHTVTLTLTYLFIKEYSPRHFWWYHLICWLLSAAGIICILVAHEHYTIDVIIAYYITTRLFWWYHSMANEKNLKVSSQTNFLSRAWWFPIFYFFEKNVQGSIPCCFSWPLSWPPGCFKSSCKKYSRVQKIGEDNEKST
Procedure, shortened: (§6)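 Purified SMS1 or SMS2 in DDM detergent buffer; inhibitor in DMSO pre-incubated 5 min at room temperature, then C6-NBD-ceramide and DMPC added, 30 min at 37 °C; ethanol quench, TLC or HPLC read-out. Activity expressed as percent of no-inhibitor vehicle; IC50 from ten (SMS1) or eight (SMS2) concentrations, mean ± SD, n = 3.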

[10] = target: T3, Phosphatidylcholine:ceramide cholinephosphotransferase 2 (Homo sapiens) (UniProt Q8NHU3); assay: as §5; procedure, shortened: as §6
T3 sequence (whole entry): T2 sequence (Q8NHU3 whole entry)

[11] = system: Mus musculus; assay: Effect on plasma ALT level in apoE knockout mouse fed with western-type diet at 12.5 to 40 mg/kg/day, ig for 7 weeks; format: ADME, organism-based; conditions: in vivo, po, 1176 h; procedure, shortened: as §4
[12] = MRT (0 to infinity) in C57BL/6J mouse at 100 mg/kg/day, ig by HPLC-MS/MS analysis; format: ADME, organism-based; conditions: in vivo, po; procedure, shortened: as §1
[13] = system: Mus musculus; assay: Anti-atherosclerotic activity in apoE knockout mouse fed with western-type diet assessed as reduction in CD4+/CD8+ cell ratio at 12.5 mg/kg/day, ig for 7 weeks by flow cytometric analysis relative to control; format: functional; parameters: scale not given: the % may be the effect or the level left; procedure, shortened: as §2
[14] = Dose normalized AUC (0 to 8 hrs) in C57BL/6J mouse at 25 mg/kg/day, ig by HPLC-MS/MS analysis; format: ADME, organism-based; conditions: in vivo, po; procedure, shortened: as §3
[15] = Tmax in C57BL/6J mouse at 100 mg/kg/day, ig by HPLC-MS/MS analysis; format: ADME, organism-based; conditions: in vivo, po; procedure, shortened: as §1

For `CCc1ccccc1COc1ccccc1C(=O)Nc1cccnc1`, the MRT [1] was 1.66 h, the Activity [2] was “Dose-dependent effect” and the Activity [3] was 28%. For the same compound, the inhibition [4] was “Dose-dependent effect”, the Activity [5] was 50% and the AUC/dose [6] was 0.13 µg·h/mL. For the same compound, the CL/F [7] was 188 mL/min, the Activity [8] was 41% and the IC50 [9] was 0.091 µM. For the same compound, the inhibition [10] was “Dose-dependent effect”, the Activity [11] was “Non-Toxic” and the MRT inf [12] was 2.57 h. The Activity [13] was 34%, the AUC/dose [14] was 0.08 µg·h/mL and the Tmax [15] was 6 min.
